One assay has as its target Prothrombin (Homo sapiens, UniProt P00734). Description: Inhibition of human thrombin. An outline of the steps: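 Preincubated with compound 30 min, then Pefachrome TH at 50 μM final. p-Nitroanilide release followed at 405 nm for 5 min. IC50 from initial velocities; apparent Ki via Cheng-Prusoff, assuming competitive inhibition.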
A further assay concerns the target Coagulation factor X (Homo sapiens, UniProt P00742). Description: Compound was evaluated for the inhibition of human Coagulation factor Xa.
A further assay addresses T1, Serine protease 1 (Bos taurus, UniProt P00760).
T1 sequence (P00760 whole entry): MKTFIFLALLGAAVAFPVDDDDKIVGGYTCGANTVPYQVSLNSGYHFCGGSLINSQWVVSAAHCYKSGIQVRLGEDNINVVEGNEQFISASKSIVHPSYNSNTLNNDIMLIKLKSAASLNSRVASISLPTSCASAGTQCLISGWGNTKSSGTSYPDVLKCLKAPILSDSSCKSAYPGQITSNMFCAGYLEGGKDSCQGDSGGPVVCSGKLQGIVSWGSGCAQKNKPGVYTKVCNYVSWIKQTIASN
Description: Inhibitory activity against bovine pancreatic trypsin. In outline:
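Bovine trypsin at 1 nM final, with buffer 0.05 M Tris, 0.15 M NaCl, 0.1% PEG-8000, 0.02 M CaCl2, pH 7.5, room temperature. 30 min compound preincubation, then S-2765 at 250 μM final. 405 nm read continuously for 5 min. IC50 from initial rates; apparent Ki by Cheng-Prusoff, assuming competitive kinetics.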

Sequence of Coagulation factor X (P00742 41-179 limits assumed): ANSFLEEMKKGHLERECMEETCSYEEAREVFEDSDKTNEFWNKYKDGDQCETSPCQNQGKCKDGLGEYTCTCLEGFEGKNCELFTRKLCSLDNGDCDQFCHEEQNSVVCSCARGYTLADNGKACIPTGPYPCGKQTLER
Sequence of Coagulation factor X (P00742 235-488 limits assumed): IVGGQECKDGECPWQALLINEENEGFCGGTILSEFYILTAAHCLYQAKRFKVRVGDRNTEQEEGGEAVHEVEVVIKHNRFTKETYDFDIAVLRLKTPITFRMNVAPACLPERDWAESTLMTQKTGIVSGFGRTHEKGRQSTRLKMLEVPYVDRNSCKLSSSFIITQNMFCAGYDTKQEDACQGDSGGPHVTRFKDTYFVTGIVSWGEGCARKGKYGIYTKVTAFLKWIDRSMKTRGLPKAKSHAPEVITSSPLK

Take `CCc1ccc2ccc(S(=O)(=O)N[C@H]3CCN(Cc4cccc(C(=N)N)c4)C3=O)cc2c1`: the Ki came to 1.6 µM on Prothrombin, 0.37 µM on Coagulation factor X and 1.6 µM on Serine protease 1.
Turning to `N=C(N)c1cccc(CN2CC[C@H](NS(=O)(=O)c3cccc(-c4ccccc4)c3)C2=O)c1`, the values for the Ki at Prothrombin, on Coagulation factor X and at Serine protease 1 were > 4 µM, 0.44 µM and > 2.9 µM, respectively.
For `N=C(N)c1cccc(CNC(=O)CNS(=O)(=O)c2ccc3ccccc3c2)c1`, the Ki on Prothrombin is 0.63 µM; on Coagulation factor X it was 0.34 µM; at Serine protease 1, 0.08 µM.
Taken in the same sequence, the figures for `COc1ccc2ccc(S(=O)(=O)N[C@H]3CCN(Cc4ccc(C(=N)N)cc4)C3=O)cc2c1` were > 4 µM, 0.97 µM and 2.3 µM.
In the case of `N=C(N)c1cccc(CN2C[C@@H](NS(=O)(=O)c3ccc4ccccc4c3)CC2=O)c1`, the values for the Ki at Prothrombin, on Coagulation factor X and on Serine protease 1 were > 4 µM, 9.8 µM and > 2.9 µM, respectively.
For `N=C(N)c1cccc(CN2CC[C@H](NS(=O)(=O)c3ccc(Cc4ccccc4)cc3)C2=O)c1`, the Ki at Prothrombin was > 4 µM; at Coagulation factor X, 1.1 µM; at Serine protease 1, > 2.9 µM.
Taken in the same sequence, the figures for `N=C(N)c1cccc(CN2CC[C@H](NS(=O)(=O)c3ccc4cc(Cl)ccc4c3)C2=O)c1` were 1.5 µM, 0.07 µM and > 2.9 µM.
Taken in the same sequence, the figures for `COc1ccc2ccc(S(=O)(=O)N(Cc3cccs3)[C@H]3CCN(Cc4cccc(C(=N)N)c4)C3=O)cc2c1` were 0.97 µM, 0.034 µM and 1.94 µM.
Taken in the same sequence, the figures for `Cc1cccc(-c2ccc(S(=O)(=O)N[C@H]3CCN(Cc4cccc(C(=N)N)c4)C3=O)cc2)c1` were > 4 µM, 0.12 µM and > 2.9 µM.
With `COc1ccccc1-c1ccc(S(=O)(=O)N[C@H]2CCN(Cc3cccc(C(=N)N)c3)C2=O)cc1`, the figures for the Ki at Prothrombin, at Coagulation factor X and on Serine protease 1 were > 4 µM, 0.19 µM and > 2.9 µM, respectively.
Take `N=C(N)c1cccc(CN2CC[C@H](NS(=O)(=O)c3ccc4ccc(Cl)cc4c3)C2=O)c1`: the Ki on Prothrombin turned out to be 1.2 µM; on Coagulation factor X it was 0.078 µM; at Serine protease 1, 2 µM.
In the case of `COc1ccc2ccc(S(=O)(=O)N(Cc3ccsc3)[C@H]3CCN(Cc4cccc(C(=N)N)c4)C3=O)cc2c1`, the Ki at Prothrombin is 0.36 µM; at Coagulation factor X it was 0.019 µM; at Serine protease 1, 1.08 µM.
`COc1ccc2ccc(S(=O)(=O)N(CC(=O)O)[C@H]3CCN(Cc4cccc(C(=N)N)c4)C3=O)cc2c1`: the Ki was > 4 µM on Prothrombin, 0.12 µM on Coagulation factor X and > 2.9 µM at Serine protease 1.
`COc1ccc2ccc(S(=O)(=O)N(Cc3ccccn3)[C@H]3CCN(Cc4cccc(C(=N)N)c4)C3=O)cc2c1`: the Ki on Prothrombin is 1.16 µM; at Coagulation factor X it was 0.031 µM; at Serine protease 1 it was 1.94 µM.
Taken in the same sequence, the figures for `COc1ccc2ccc(S(=O)(=O)N(Cc3ccccc3)[C@H]3CCN(Cc4cccc(C(=N)N)c4)C3=O)cc2c1` were 0.44 µM, 0.041 µM and 1.8 µM.
As for `COc1ccc2ccc(S(=O)(=O)N[C@H]3CCN(Cc4csc(C(=N)N)c4)C3=O)cc2c1`, the Ki at Prothrombin was determined as 1.3 µM; at Coagulation factor X, 0.011 µM; on Serine protease 1 it was 0.5 µM.
Taken in the same sequence, the figures for `N=C(N)c1cccc(CN2CC[C@H](NS(=O)(=O)c3ccc4ccccc4c3)C2)c1` were > 4 µM, > 10 µM and > 2.9 µM.
Regarding `COc1cccc(-c2ccc(S(=O)(=O)N[C@H]3CCN(Cc4cccc(C(=N)N)c4)C3=O)cc2)c1`, the Ki on Prothrombin is 2.5 µM; at Coagulation factor X, 0.1 µM; at Serine protease 1, > 2.9 µM.
`COc1ccc2ccc(S(=O)(=O)N[C@H]3CCN(Cc4ccc(C(=N)N)o4)C3=O)cc2c1`: the inhibition constant Ki at Prothrombin was > 4 µM; on Coagulation factor X, 0.57 µM; at Serine protease 1 it was > 2.9 µM.
`COc1ccc2ccc(S(=O)(=O)N[C@H]3CCN(Cc4ccc(C(=N)N)s4)C3=O)cc2c1`: the Ki at Coagulation factor X amounted to 0.22 µM.

These data come from ChEMBL document CHEMBL1132151, “Design and structure-activity relationships of potent and selective inhibitors of blood coagulation factor Xa” (J Med Chem, 1999).
